Among the data in ChEMBL document CHEMBL1828498, “Identification and characterization of a novel integrin-linked kinase inhibitor” (J Med Chem, 2011) are inhibition values, retold here.

Assay [1] concerns the target T1, 3-phosphoinositide-dependent protein kinase 1 (Homo sapiens) (UniProt O15530).
T1 sequence (whole entry): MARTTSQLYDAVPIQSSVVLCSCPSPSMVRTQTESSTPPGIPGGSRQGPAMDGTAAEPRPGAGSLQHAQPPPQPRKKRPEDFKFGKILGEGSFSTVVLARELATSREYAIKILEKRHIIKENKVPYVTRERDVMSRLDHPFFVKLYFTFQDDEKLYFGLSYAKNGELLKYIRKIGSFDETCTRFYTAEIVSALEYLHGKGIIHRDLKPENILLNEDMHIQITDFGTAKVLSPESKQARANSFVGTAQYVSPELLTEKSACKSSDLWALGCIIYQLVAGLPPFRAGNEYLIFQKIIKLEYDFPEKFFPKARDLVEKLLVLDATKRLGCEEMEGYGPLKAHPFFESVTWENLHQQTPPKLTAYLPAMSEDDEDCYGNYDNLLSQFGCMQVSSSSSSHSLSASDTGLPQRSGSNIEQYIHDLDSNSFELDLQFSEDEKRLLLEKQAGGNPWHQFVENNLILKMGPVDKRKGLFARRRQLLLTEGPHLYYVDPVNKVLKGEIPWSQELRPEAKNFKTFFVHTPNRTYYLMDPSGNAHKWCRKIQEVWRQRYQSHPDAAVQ
Description: Inhibition of PDK2 in human PC3 cells assessed as Akt Thr-308 dephosphorylation by Western blot analysis. The class given is functional, cell-based. The settings on record: PC-3. An outline of the steps:
(§1)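 Cells exposed 24 h in 5% FBS medium, final DMSO 0.1%; lysed in 1% SDS/10 mM EDTA/50 mM Tris pH 8.1, equal protein on SDS-PAGE, nitrocellulose, primary antibody 1:1000 at 4°C for 2 h, HRP secondary 1:5000, ECL detection; blots representative of three independent experiments.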
Background: A western blot detects proteins with antibodies after separation by electrophoresis.

Assay [2] deals with 3-phosphoinositide dependent protein kinase-2, PDK2. Description: Inhibition of PDK2 in human PC3 cells assessed as Akt Ser-473 dephosphorylation by Western blot analysis. The class given is functional, cell-based. The settings on record: PC-3. An outline of the steps: as §1

Active and inactive are the calls of the source. The rule behind the calls is not given here.

As for `N#Cc1ccc(C(=O)N2CCN(c3ccc(-n4nc(C(F)(F)F)cc4-c4ccc5c(ccc6ccccc65)c4)cc3)CC2)cc1`, the inhibition result in assay [1] and in assay [2] was “inactive” in each case.

For the molecule `O=C(c1cccc([N+](=O)[O-])c1)N1CCN(c2ccc(-n3nc(C(F)(F)F)cc3-c3ccc4c(ccc5ccccc54)c3)cc2)CC1`, the inhibition entry in assay [1] and in assay [2] was “inactive” in each case.

`CCNC(=O)CCc1cc(-c2ccc(-c3ccc(C(F)(F)F)cc3)cc2)n(-c2ccc(NC(=O)CCN)cc2)n1`: the inhibition entry in assay [1] and in assay [2] was “inactive” in each case.

Turning to `N#Cc1cccc(C(=O)N2CCN(c3ccc(-n4nc(C(F)(F)F)cc4-c4ccc5c(ccc6ccccc65)c4)cc3)CC2)c1`, the inhibition entry in assay [1] and in assay [2] was “inactive” throughout.

With `Nc1ccc(C(=O)N2CCN(c3ccc(-n4nc(C(F)(F)F)cc4-c4ccc5c(ccc6ccccc65)c4)cc3)CC2)cc1`, the inhibition result in assay [1] and in assay [2] was “inactive” in each case.

On to `NCCC(=O)Nc1ccc(-n2nc(C(F)(F)F)cc2-c2ccc3ccc4ccccc4c3c2)cc1`, for which the inhibition result in assay [1] and in assay [2] was “inactive” throughout.

`NS(=O)(=O)c1ccc(-n2nc(C(F)(F)F)cc2-c2ccc3c(ccc4ccccc43)c2)cc1`: the inhibition entry in assay [1] and in assay [2] was “inactive” in each case.

Consider `NCCCC[C@@H](N)C(=O)Nc1ccc(-n2nc(C(F)(F)F)cc2-c2ccc3c(ccc4ccccc43)c2)cc1`, for which the inhibition entry in assay [1] and in assay [2] was “inactive” in each case.
